Several values for one entry are separate records, joined by “and”; a condition that tells them apart may be missing. Equal entries are not always repeated. Hit rate of the full screen: of about 51,000 compounds, about 150 (0.29%) were called active.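 The calls were made as follows: active = both repeat wells score below -2 in polarization z-score versus plate sample wells, excluding overly bright wells; inactive = the rest.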 For the sample, actives were picked, then their nearest neighbours and some compounds at random.
The compounds below were run on LANA (ORF73) N-terminal peptide binding to nucleosomes, Human herpesvirus 8 (assay: LANA N-terminal peptide–nucleosome interaction blockers – biochemical, fluorescence polarization, FITC-LANA1-23, chicken nucleosomes, primary screen (AID 720717)). Settings: FITC-LANA1-23 / chicken nucleosome fluorescence polarization; active compounds read low.
Outline: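 Assay system: purified chicken nucleosomes with FITC-labelled LANA N-terminal peptide (1-23) / Probe or stimulus: 50 nM FITC-LANA1-23 probe / Compound dosing: pin-transferred compound, 100 nL / Times: compound with peptide–nucleosome mix 10–45 min at room temperature / Technique: fluorescence polarization, 480 nm excitation, 535 nm parallel and perpendicular emission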

z-score, inactive:
COc1ccc(CNC(=O)NC2CCN(S(=O)(=O)c3ccc(OC)cc3)CC2)cc1 0.0685
CCN(CC)C(=O)Cc1c(C(=O)O)[nH]c2ccc(Cl)cc12 0.22
COc1ccc(C2C3=C(CCCC3=O)N(CC(=O)O)C3=C2C(=O)CCC3)cc1 1.54
CCCCC(C)C(N)=O (centres undefined) -0.323
O=C(CC1Nc2ccccc2NC1=O)Nc1ccccc1NC(=O)CC1Nc2ccccc2NC1=O (centres undefined) -0.867
CCCc1cc(=O)[nH]c2c1c(C)nn2-c1cccc(F)c1 1.12
Cc1cc(C)c2nc(C(F)(F)F)nc(NCc3ccc4c(c3)OCO4)c2c1 2.86
Cc1ccc(C(=O)N2CCCN(C)CC2)o1 -1.2
CCCCn1cc(/C=N/NC(=O)c2cc3cc(OC)ccc3n2C)c2ccccc21 -0.47
O=C(CSc1ncccn1)N1CCCC1 -0.327
Cc1ccc2cc(CN(CCN3CCCC3)C(=O)NC3CCCCC3)c(=O)[nH]c2c1C 0.448
C(=N\N(Cc1ccccc1)Cc1ccccc1)/c1ccco1 -1.14
COc1cccc(/C=C2/Sc3ccc(C(=O)NCc4ccco4)cc3NC2=O)c1 -0.179
COCCNC(=O)c1cccc(OC(C)C)c1 0.494
O=C1NC(c2ccccc2)=NC1(Nc1ccccn1)C(F)(F)F (centres undefined) 0.245
O=C(CSc1nc2ncccc2o1)NCc1ccco1 0.0485
O=C(NC1CCCC1)c1[nH]nc2c1CCc1ccccc1-2 0.227
COC(=O)c1ccc(NS(=O)(=O)c2cc(C(=O)OC)n(C)c2)cc1 -0.537
O=c1[nH]ncc2c1[nH]c1ccccc12 0.221
CC(=O)Oc1cc(-c2ccccc2)nn1C 0.038
Nc1c2c3c(sc2nc(=O)n1Cc1ccco1)CCC3 0.229
CCS(=O)(=O)N1CCCC(c2nc3c(nnn3Cc3ccc(C)cc3)c(=O)[nH]2)C1 (centres undefined) -1.1
Cc1ccccc1NC(=O)N1CC(C)CC(C)C1 (centres undefined) -0.339
Cc1ccc(-c2nc3scc(CCNC(=O)Cc4ccccc4)n3n2)cc1 -0.82
CN(Cc1ccccc1)C1(O)C(=O)Nc2c(C(F)(F)F)cccc21 (centres undefined) 0.254
O=S1(=O)CCC(S(=O)(=O)N2CCCC2)C1 (centres undefined) -0.472
O=C1C=CC(=O)N1Nc1ccccc1 0.669
CC(=O)O/N=C/c1ccc(N(C)C)cc1 0.621
O=C(O)COc1ccc(CN2CCCC2)cc1 0.199
CC1=CCCC(C)(C)C1/C=C/C(C)=N/O (centres undefined) -1.1
NNC(=O)Cc1csc(CC(N)=O)n1 -1.71
Cc1cc(N2CC(C)CC(C)C2)nc2ccc(NC(=O)CCC(=O)NCc3ccco3)cc12 (centres undefined) -1.27
O=C(CC1OCCN(Cc2ccccc2)C1=O)Nc1ccc(F)cc1 (centres undefined) 0.194
CCOC(=O)c1cc(-c2ccc(C)cc2)n(CCC(=O)Nc2nccs2)c1C 0.181
CN(C)C(=O)CN1CCC(N2CCCCC2)CC1 -0.624
C[C@]12CCC(=O)C=C1C=CC1C2CC[C@@]2(C)C1CC[C@@]21CCC(=O)O1 (some centres undefined) 0.0125 and 0.276
CCN(CC)S(=O)(=O)c1c(C)nn(S(=O)(=O)c2ccccc2)c1C 1.21
O=C1NN=C(c2ccccc2)C1CCO (centres undefined) -0.74
CCCCc1ccc(NC(=O)CC)c(C)c1 1.52
CCCCCn1c(=O)[nH]c2cc(C(=O)Nc3cc(OC)c(OC)c(OC)c3)ccc2c1=O -0.668
CCc1ccc2[nH]c(=O)c(CN(Cc3ccco3)C(=O)c3ccccc3)cc2c1 0.0145
CN1C(=O)CC(N2CCN(C/C=C/c3ccccc3)CC2)C1=O (centres undefined) 0.0475
Cn1ncc(Br)c1-c1cccc(NC(=O)COCC(=O)O)c1 -1.14
C=CCOC(=O)c1cc(-c2ccc(/C=C3/NC(=S)NC3=O)o2)ccc1Cl 0.594
CCc1ccc(N2COc3ccc4c(CC)cc(=O)oc4c3C2)cc1 0.115
CCNC(=O)CC1C(=O)N(c2ccc(OC)cc2)C(=O)N1CCOC (centres undefined) -0.571
CCN1C(=Nc2ccc(O)cc2)SC/C1=C\C(=O)OC 2.25
Cn1c(=O)c2c(nc(N3CCNCC3)n2C)n(C)c1=O 0.302
COc1cccc(NC(=O)c2nn(C)c3c2COc2ccccc2-3)c1 -1.79
COc1cccc(NC(=O)c2cc(-c3cccc(OC)c3)n[nH]2)c1 -1.44
Cc1ccc(C(=O)Nc2nc3ccc(S(N)(=O)=O)cc3s2)cc1C -0.589
CCCCSC1=NC(=O)CC(=O)N1 -1.46
Cc1ccc2c(c1)cc(CN(Cc1ccco1)C(=O)c1ccccc1)c1nnnn12 0.235
OCc1cccnc1Sc1ccccc1 0.147
Cc1sc(-c2cccs2)nc1O -0.538
COC(=O)c1nnn(-c2nonc2N)c1CN1C(=O)c2ccccc2C1=O -0.366
O=C1CCCc2nc3nc(-c4ccncc4)nn3cc21 -0.949
CCC(=O)NC1CC(=O)N(c2ccc(F)cc2)C1 (centres undefined) -0.098
O=C(Nc1ccc(Cl)cc1)Nc1cc(C(=O)NCC2CCCO2)ccc1N1CC2CC(C1)c1cccc(=O)n1C2 (centres undefined) 0.571
CC(CC(=O)NN)C1(O)CCCCC1 (centres undefined) 0.05
COc1cccc(N2C(=O)C=CC2=O)c1 0.499
CCC(=O)N1CCc2cc(S(=O)(=O)NCC(OC)OC)ccc21 0.461
O=C(Cc1ccccc1)n1nc(-c2ccco2)nc1NCc1ccccc1 0.165
Cc1cc(OCCN2CCOCC2)nc(N2CCOCC2)n1 0.348
